Bioassay records from PubChem.
In the library only some 2% were active in any assay of this set; here they are far more common.
CSN deneddyl inh: inhibitors of CSN-mediated cullin deneddylation, primary screen, biochemical, fluorescence polarization, uHTS; inhibition, % at 12.5 µM; COP9 signalosome complex subunit 5 (Homo sapiens), Q92905; Purified CSN, SCF-Nedd8-OG deneddylation; 0.38% of 360,000 active;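 active means pattern-corrected inhibition above about 35%, with an unprinted fluorescence ratio check between 0.5 and 1.5, limit read from the data, passing the limit was not always enough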
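Assay system: HEK293T-derived human Csn5 enzyme; quantity: 0.24 nM enzyme; medium: Tris/NaCl/DTT buffer, pH 7.5; also added: substrate SCFSkp2-Nedd8OG, 10 nM; doses: 12.5 µM compound; schedule: 90 min reaction at room temperature; signal: FP; read-out: % inhibition of substrate cleavage by Csn5; benchmarks: substrate-only high control, full reaction low control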
Scp-1 inhibitor: Scp-1 phosphatase inhibitors, primary screen, biochemical, colorimetric, uHTS. Carboxy-terminal domain RNA polymerase II polypeptide A small phosphatase 1 (Homo …. Recombinant Scp1, phosphopeptide, malachite green phosphate absorbance. inhibition, % at 20 µM. 0.88% of 340,000 active;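 active means inhibition above about 50% at 20 µM, limit read from the data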
Target sequence (Q9GZU7 76-261 limits assumed): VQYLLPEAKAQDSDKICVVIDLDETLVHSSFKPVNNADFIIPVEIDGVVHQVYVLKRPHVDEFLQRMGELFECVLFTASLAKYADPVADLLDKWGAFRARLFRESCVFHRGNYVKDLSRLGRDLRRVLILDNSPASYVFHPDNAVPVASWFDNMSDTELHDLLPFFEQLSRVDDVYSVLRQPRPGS
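System: truncated SCP-1 phosphatase (76-261aa); medium: Tris acetate buffer pH 5.5 with MgCl2 and Tween-20; incubation: 45 min room-temperature reaction, 5 min colour, 30 min stabiliser; compound: single 20 µM dose, 1% DMSO; reagent: Phosphorylated 17-residue peptide substrate; read-out: % inhibition at 20 µM; technique: colorimetric free-phosphate detection, absorbance 630 nm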
SUMO1 PPI mod: modulators of SUMO1 protein-protein interactions, primary screen, biochemical, uHTS; inhibition, % at 20 µM; Small ubiquitin-related modifier 1 (Homo sapiens), P63165; AID 602429, 2012; 0.33% of 360,000 active; SUMO1 binding to a labelled peptide, TR-FRET, 1 h; in the data active means inhibition above about 37%
Target sequence (P63165 whole entry, looked up): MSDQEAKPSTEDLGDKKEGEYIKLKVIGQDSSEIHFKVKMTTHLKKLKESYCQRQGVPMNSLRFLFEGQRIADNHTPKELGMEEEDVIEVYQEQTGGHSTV
STEP inh: STEP phosphatase inhibitors, primary screen, biochemical, fluorescence intensity, uHTS. Tyrosine-protein phosphatase non-receptor type 5 (Homo sapiens), P54829. recombinant STEP, OMFP fluorogenic substrate. inhibition, % at 20 µM. 0.25% of 360,000 active. AID 588621, 2011;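 active means inhibition at 20 µM, scaled per plate between control wells, above about 37%, limit read from the data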
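System: STEP phosphatase, cell-free reaction; Buffer or medium: Bis-Tris pH 6.0 buffer with DTT, detergent; Incubation: 20 min at room temperature, dark; Measured by: fluorescence, 480/540 nm.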
LMPTP block: LMPTP phosphatase inhibitors, primary screen, biochemical, fluorescence intensity, uHTS | Low molecular weight phosphotyrosine protein phosphatase (Homo sapiens), P24666 | recombinant LMPTP-A, OMFP fluorogenic substrate | inhibition, % at 20 µM | 0.22% of 360,000 active | AID 651560, 2012;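 active means compounds that cut the enzyme signal by at least half of the control window in the single-dose screen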
Target sequence (P24666 whole entry, looked up): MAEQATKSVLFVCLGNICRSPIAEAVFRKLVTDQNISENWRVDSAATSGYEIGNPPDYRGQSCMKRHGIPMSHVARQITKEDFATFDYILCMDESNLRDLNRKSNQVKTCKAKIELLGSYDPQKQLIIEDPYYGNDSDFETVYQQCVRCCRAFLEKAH
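Material: LMPTP-A; amount: 0.625 nM enzyme; doses: single 20 µM dose; times: reaction 50 min, room temperature, dark; technique: fluorescence intensity of OMFP turnover product; benchmarks: no-enzyme and uninhibited controls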
DNMT1 block: human DNMT1 methyltransferase inhibitors, primary screen, biochemical, molecular beacon, fluorescence, HinP1I cleavage, uHTS | DNA (cytosine-5)-methyltransferase 1 (Homo sapiens), P26358 | inhibition (reported as % activation of signal), % at 10 µM | 0.83% of 360,000 active | AID 588458, 2011; in the data active means inhibition above about 50%
DNMT1 confirm: DNMT1 methyltransferase inhibitor retest, confirmation, biochemical, molecular beacon, fluorescence, single concentration. AID 602385, 2012. inhibition, % at 10 µM. DNMT1 molecular beacon HinP1I cleavage. shares compounds with DNMT1 block. 8% of 2,300 active;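 active means average inhibition of at least 30% in the single-concentration confirmation test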
Beacon interf: beacon fluorescence artifact counter-screen. shares compounds with DNMT1 block. DNMT1 molecular beacon spectral interference counterscreen, fluorescence 485/520. activation (fluorescence interference), % at 10 µM. 1% of 2,300 active;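 active means activation of at least 30% at 10 µM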;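 further: DNMT1 catalytic domain with a HinP1I cleavage step and a FAM/dabcyl DNA beacon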
Each line names hits and unclear results; the compound was inactive in the other large screens (follow-up assays come after a bar, where shown); ! = not confirmed by another sample.

O=C1NN(c2ccccc2)C(=O)/C1=C/c1ccc(Sc2ccc(Cl)cc2)o1	DNMT1 block 88 | DNMT1 confirm inactive | Beacon interf inactive
CC(=NNC(=O)COc1cccc(C)c1)c1cccnc1	DNMT1 block 80 | DNMT1 confirm inactive | Beacon interf inactive
CCN(CC)C(=O)COC(=O)c1cc(-c2ccco2)nc2ccccc12	Scp-1 inhibitor 82, DNMT1 block 73 | DNMT1 confirm inactive | Beacon interf inactive
COCCN(C(=O)c1cc2c(s1)CCC2)c1c(N)n(CC(C)C)c(=O)[nH]c1=O	DNMT1 block 61 | DNMT1 confirm inactive | Beacon interf inactive
CCC(Oc1ccccc1)C(=O)N1CCN(S(=O)(=O)c2ccccc2)CC1 (stereo not drawn)	none
S=C(Nc1ccc2c(c1)OCO2)N1CCN(Cc2ccco2)CC1	none
COc1ccc(CN(C)C(=O)C2CSC3(C)CCC(=O)N23)c(OC)c1 (stereo not drawn)	none (no result: Scp-1 inhibitor)
Cc1ccc(NC(=O)Nc2nnc(-c3ccccc3F)s2)cc1	DNMT1 block 56 | DNMT1 confirm inactive | Beacon interf inactive
CCOC(=O)C1=C(N)Oc2c(oc(CO)cc2=O)C1c1ccccc1 (stereo not drawn)	none
Nc1c(C(=O)N/N=C/c2ccc(OCc3ccccc3)cc2)cnn1-c1ccccc1	LMPTP block 50, DNMT1 block 51 | DNMT1 confirm inactive | Beacon interf inactive
O=C1Nc2ccccc2/C1=N\N=C\C1=C(N2CCOCC2)C(=C\c2ccccc2)/CC1	none (no result: Scp-1 inhibitor)
O=C(/C=C/c1ccc2c(c1)OCO2)NCCS(=O)(=O)N1CCN(c2ccccc2)CC1	DNMT1 block 71 (no result: Scp-1 inhibitor) | DNMT1 confirm inactive | Beacon interf inactive
CC(C)(O)C#Cc1cccc(-c2nc(C(=O)NCCCN3CCOCC3)cc3c2[C@H](CCO)N(S(=O)C(C)(C)C)C3)c1 (stereo partly drawn)	none (no result: Scp-1 inhibitor)
Cc1ccc(S(=O)(=O)N(CC(=O)N/N=C/c2cccc(Cl)c2)c2cccc3cccnc23)cc1	DNMT1 block 53 | DNMT1 confirm inactive | Beacon interf inactive
CCOC(=O)c1cn(-c2nc(-c3ccc(Cl)c(Cl)c3)cs2)c2c(F)c(N3CCOCC3)c(F)cc2c1=O	DNMT1 block 58 | DNMT1 confirm inactive | Beacon interf inactive
C=CCNC(=S)N1CCN(c2cc3c(cc2F)c(=O)c(C(=O)O)cn3CC)CC1	none
CC(OC(=O)c1ccc(-c2ccc([N+](=O)[O-])cc2)o1)C(=O)NC(N)=O (stereo not drawn)	none
Clc1ccc(CNc2ccc3nnc(-c4ccccc4)n3n2)cc1	DNMT1 block 66 | DNMT1 confirm inactive | Beacon interf inactive
CCOC(=O)C1CCN(c2c(NCCCN3CCCCC3)c(=O)c2=O)CC1	DNMT1 block 93 | DNMT1 confirm inactive | Beacon interf inactive
O=C(N/N=C/c1cc(Br)c(Br)o1)c1cccnc1	DNMT1 block 62 | DNMT1 confirm inactive | Beacon interf inactive
O=C(NCCC1=CCCCC1)C(=O)NCc1ccccc1	none
COc1cccc(OC)c1CNC(=O)C1CCC(=O)N(CC2CCCCC2)C1 (stereo not drawn)	none
